From ChEMBL document CHEMBL4477213, “Discovery and Optimization of Quinazolinone-pyrrolopyrrolones as Potent and Orally Bioavailable Pan-Pim Kinase Inhibitors” (J Med Chem, 2016)
≈ marks a conversion by molar mass, not a printed value.

Key:
[1] = Oral bioavailability in rat at 5 mg/kg; type: ADME, organism-based; conditions: in vivo
[2] = Aqueous solubility of the compound in FaSIF at pH 6.8 after 1 hr by LC/MS analysis
[3] = Volume of distribution at steady state in rat at 2 mg/kg, iv or 5 mg/kg, po; type: ADME, organism-based; conditions: in vivo, read-out: Vdss
[4] = Clearance in rat at 2 mg/kg, iv; type: ADME, organism-based; conditions: in vivo
[5] = Intrinsic clearance in human liver microsomes at 1 uM after 30 mins in presence of NADPH; type: ADME, Microsome; conditions: read-out: CLH
[6] = Fraction unbound in rat plasma at 5 uM by rapid equilibrium dialysis; type: ADME, cell-free
[7] = Apparent permeability in pig LLC-PK1 cells; type: ADME, cell-based, Sus scrofa
[8] = Aqueous solubility of the compound in PBS at pH 7.4 after 1 hr by LC/MS analysis; type: physicochemical
Method in brief: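 The compound was dried down from DMSO and taken up in 1x PBS (pH 7.4) or FaSIF (pH 6.8). Samples were shaken 1 h, equilibrated at RT for 72 h, then centrifuged.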

[9] = Half life in rat at 2 mg/kg, iv or 5 mg/kg, po; type: ADME, organism-based; conditions: in vivo
[10] = Intrinsic clearance in rat liver microsomes at 1 uM after 30 mins in presence of NADPH; type: ADME, Microsome; conditions: read-out: CLH
[11] = biological target: Serine/threonine-protein kinase PIM (Homo sapiens, UniProt P11309+Q9P1W9+Q86V86); conditions: kms-12-bm
[12] = biological target: Serine/threonine-protein kinase pim-1 (Homo sapiens, UniProt P11309)
[13] = biological target: Serine/threonine-protein kinase pim-2 (Homo sapiens, UniProt Q9P1W9); test: Inhibition of full length recombinant Pim-2 (unknown origin) assessed as reduction in phosphorylation of biotinylated-BAD peptide at Serine 112 residue preincubated for 30 mins followed by substrate addition for 1 hr by HTRF assay
[14] = Volume of distribution at steady state in dog at 0.3 mg/kg, iv; type: ADME, organism-based, Canis lupus familiaris; conditions: in vivo, read-out: Vdss
[15] = Intrinsic clearance in dog liver microsomes at 1 uM after 30 mins in presence of NADPH; type: ADME, Canis lupus familiaris, Microsome; conditions: read-out: CLH
Method in brief: (§1)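 Parent compound at 1 µM was incubated with liver microsomes (rat or dog, 0.25 mg/mL) in 66.7 mM potassium phosphate, pH 7.4, with 1 mM NADPH at 37 °C for 30 min.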

[16] = Clearance in dog at 0.3 mg/kg, iv; type: ADME, organism-based, Canis lupus familiaris; conditions: in vivo
[17] = Half life in dog at 0.3 mg/kg, iv; type: ADME, organism-based, Canis lupus familiaris; conditions: in vivo
[18] = Drug metabolism in dog hepatocytes assessed as hydroxylation on the quinoxaline bicycle; type: ADME, cell-based, Canis lupus familiaris, Hepatocyte
Homo sapiens = organism: Homo sapiens; test: Ratio of IC50 for pan Pim in human KMS-12-BM cells to IC50 for full length recombinant Pim-2 (unknown origin); type: cell-based
Method in brief: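 Enzyme step: full-length recombinant human Pim-2 phosphorylating a BAD peptide at Ser112. The shift is the ratio of the cellular potency to the enzymatic potency.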

[19] = Drug level in rat liver microsomes treated with 2-(3-(tert-butylamino)-6-fluoro-2-methylquinoxalin-5-yl)-6,7-dihydro-1H-pyrrolo[3,2-c]pyridin-4(5H)-one; type: ADME, Microsome; method in brief: as §1

Sequence of Serine/threonine-protein kinase pim-1 (P11309 whole entry): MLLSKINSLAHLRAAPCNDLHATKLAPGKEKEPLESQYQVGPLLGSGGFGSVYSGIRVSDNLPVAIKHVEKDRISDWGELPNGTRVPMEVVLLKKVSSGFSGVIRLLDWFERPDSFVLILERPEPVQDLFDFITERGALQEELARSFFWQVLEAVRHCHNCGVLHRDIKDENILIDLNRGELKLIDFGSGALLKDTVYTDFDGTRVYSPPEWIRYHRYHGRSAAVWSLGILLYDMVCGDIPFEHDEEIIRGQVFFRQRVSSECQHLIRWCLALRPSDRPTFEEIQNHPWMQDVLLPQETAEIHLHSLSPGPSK
Sequence of Serine/threonine-protein kinase pim-2 (Q9P1W9 whole entry): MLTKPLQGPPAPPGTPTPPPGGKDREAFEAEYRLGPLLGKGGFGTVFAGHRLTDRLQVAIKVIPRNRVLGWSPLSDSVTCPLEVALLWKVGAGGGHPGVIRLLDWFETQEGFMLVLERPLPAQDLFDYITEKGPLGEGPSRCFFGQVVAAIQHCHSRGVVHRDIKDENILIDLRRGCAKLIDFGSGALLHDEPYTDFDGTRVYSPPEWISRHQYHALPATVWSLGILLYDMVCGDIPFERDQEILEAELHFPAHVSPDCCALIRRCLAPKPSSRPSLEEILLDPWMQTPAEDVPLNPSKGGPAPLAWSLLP

C[C@H]1NC(=O)c2cc(-c3c(F)ccc4c(=O)n(C)c(NC(C)(C)C)nc34)[nH]c21
bioavailability [1]: 10% | solubility at 1 h [2]: 23 µM (≈ 8.82 µg/mL) | Vd [3]: 1.4 L/kg | clearance [4]: 6.67 mL/min/kg | microsomal CLint at 1 µM [5]: < 14 µL/min/mg | fraction unbound at 5 µM [6]: 0.062 | Papp [7]: 16 ×10⁻⁶ cm/s | solubility at 1 h [8]: 14 µM (≈ 5.37 µg/mL) | half-life [9]: 4.3 h | microsomal CLint at 1 µM [10]: 16 µL/min/mg

Cc1nc2cccc(-c3cc4c([nH]3)CCCNC4=O)c2nc1NC(C)(C)C
microsomal CLint at 1 µM [5]: 67 µL/min/mg | microsomal CLint at 1 µM [10]: 169 µL/min/mg

C[C@H]1NC(=O)c2cc(-c3cccc4c(=O)n(C)c(NC5(C)CC5)nc34)[nH]c21
bioavailability [1]: 5% | solubility at 1 h [2]: 344 µM (≈ 125 µg/mL) | Vd [3]: 1.9 L/kg | Papp [7]: 29 ×10⁻⁶ cm/s | solubility at 1 h [8]: 56 µM (≈ 20.4 µg/mL)

Cc1nc2cccc(-c3cc4c([nH]3)[C@H](C)NC4=O)c2nc1NC(C)(C)C
microsomal CLint at 1 µM [5]: 89 µL/min/mg | microsomal CLint at 1 µM [10]: 130 µL/min/mg

C[C@H]1NC(=O)c2cc(-c3cccc4c(=O)n(C)c(NC(C)(C)CO)nc34)[nH]c21
solubility at 1 h [2]: 134 µM (≈ 51.1 µg/mL) | IC50 [11]: 127 nM | IC50 [12]: 0.7 nM | IC50 [13]: 0.9 nM | solubility at 1 h [8]: 101 µM (≈ 38.5 µg/mL)

Cc1nc2ccc(F)c(-c3cc4c([nH]3)[C@@H](C)NC4=O)c2nc1NC(C)(C)C
bioavailability [1]: 54% | Vd [14]: 1.7 L/kg | microsomal CLint at 1 µM [15]: 105 µL/min/mg | clearance [16]: 25 mL/min/kg | half-life [17]: 1.1 h | Vd [3]: 1.6 L/kg | clearance [4]: 8.33 mL/min/kg | microsomal CLint at 1 µM [5]: 35 µL/min/mg | half-life [9]: 2.9 h | microsomal CLint at 1 µM [10]: 52 µL/min/mg

Cc1nc2cccc(-c3cc4c([nH]3)C3(CCOCC3)NC4=O)c2nc1NC(C)(C)C
IC50 [11]: 5760 nM | IC50 [12]: 44 nM | IC50 [13]: 117 nM | microsomal CLint at 1 µM [5]: < 14 µL/min/mg | microsomal CLint at 1 µM [10]: 45 µL/min/mg

Cc1nc2cccc(-c3cc4c([nH]3)CNC4=O)c2nc1NC(C)(C)C
bioavailability [1]: 36% | IC50 [11]: 44 nM | IC50 [13]: 0.9 nM | Vd [3]: 2.3 L/kg | clearance [4]: 26.7 mL/min/kg | microsomal CLint at 1 µM [5]: 45 µL/min/mg | half-life [9]: 1.7 h | microsomal CLint at 1 µM [10]: 96 µL/min/mg

Cc1nc2cccc(-c3cc4c([nH]3)[C@@H](C)NC4=O)c2nc1NC(C)(C)C
bioavailability [1]: 62% | solubility at 1 h [2]: 245 µM (≈ 85.6 µg/mL) | Vd [14]: 1.7 L/kg | microsomal CLint at 1 µM [15]: 88 µL/min/mg | clearance [16]: 26.7 mL/min/kg | half-life [17]: 0.6 h | Vd [3]: 1.3 L/kg | Drug metabolism [18]: Metabolite_Detected | clearance [4]: 8.33 mL/min/kg | microsomal CLint at 1 µM [5]: 37 µL/min/mg | solubility at 1 h [8]: 99 µM (≈ 34.6 µg/mL) | half-life [9]: 3 h | microsomal CLint at 1 µM [10]: 50 µL/min/mg

Cc1nc2cccc(-c3cc4n(c3)CCNC4=O)c2nc1NC(C)(C)C
IC50 [11]: 4560 nM | IC50 [12]: 6.6 nM | IC50 [13]: 6.1 nM | microsomal CLint at 1 µM [5]: 85 µL/min/mg | microsomal CLint at 1 µM [10]: 205 µL/min/mg

C[C@H]1NC(=O)c2cc(-c3cccc4c(=O)n(C)c(N(C)C(C)(C)C)nc34)[nH]c21
solubility at 1 h [2]: 122 µM (≈ 46.3 µg/mL) | IC50 [11]: 167 nM | IC50 [12]: 1.5 nM | IC50 [13]: 1 nM | solubility at 1 h [8]: 61 µM (≈ 23.1 µg/mL)

C[C@H]1NC(=O)c2cc(-c3cccc4c(=O)n(C)c(N5CCCC5(C)C)nc34)[nH]c21
solubility at 1 h [2]: 35 µM (≈ 13.7 µg/mL) | IC50 [11]: 88 nM | IC50 [12]: 0.9 nM | IC50 [13]: 0.6 nM | solubility at 1 h [8]: 20 µM (≈ 7.83 µg/mL)

C[C@H]1NC(=O)c2cc(-c3nccc4c(=O)n(C)c(NC(C)(C)C)nc34)[nH]c21
IC50 [11]: 1642 nM | IC50 [12]: 4.5 nM | IC50 [13]: 7.4 nM

Cc1nc2cccc(-c3cc4c([nH]3)CCNC4=O)c2nc1NC(C)(C)C
bioavailability [1]: 6% | IC50 [11]: 110 nM | IC50 [12]: 0.8 nM | IC50 [13]: 0.6 nM | Vd [3]: 4.2 L/kg | clearance [4]: 11.7 mL/min/kg | microsomal CLint at 1 µM [5]: 70 µL/min/mg | half-life [9]: 4.7 h | microsomal CLint at 1 µM [10]: 86 µL/min/mg

Cc1nc2cccc(-c3cc4c([nH]3)C3(CC3)NC4=O)c2nc1NC(C)(C)C
bioavailability [1]: 100% | IC50 [11]: 78 nM | IC50 [12]: 0.4 nM | IC50 [13]: 0.5 nM | Vd [3]: 1.3 L/kg | clearance [4]: 10 mL/min/kg | microsomal CLint at 1 µM [5]: 35 µL/min/mg | half-life [9]: 4.5 h | microsomal CLint at 1 µM [10]: 52 µL/min/mg

C[C@H]1NC(=O)c2cc(-c3cccc4c(=O)n(C)c(CC(C)(C)C)nc34)[nH]c21
solubility at 1 h [2]: 9 µM (≈ 3.28 µg/mL) | IC50 [11]: 5960 nM | IC50 [12]: 7.3 nM | IC50 [13]: 4.9 nM | Ratio IC50 (Homo sapiens): > 1000

C[C@H]1NC(=O)c2cc(-c3cccc4c3N=C(NC(C)(C)C)N(C)S4(=O)=O)[nH]c21
IC50 [11]: 1142 nM | IC50 [12]: 6.5 nM | IC50 [13]: 5.2 nM

Cc1nc2ccc(F)c(-c3cc4c([nH]3)CCNC4=O)c2nc1NC(C)(C)CO
IC50 [11]: 143 nM | Drug metabolism [19]: Metabolite_Detected | IC50 [12]: 0.9 nM | IC50 [13]: 0.3 nM

Cc1nc2cccc(-c3cc4c([nH]3)[C@@H](CCN)NC4=O)c2nc1NC(C)(C)C
bioavailability [1]: < 1% | IC50 [11]: 22 nM | IC50 [12]: 0.6 nM | IC50 [13]: 0.3 nM | Vd [3]: 21.2 L/kg | clearance [4]: 23.3 mL/min/kg | microsomal CLint at 1 µM [5]: < 14 µL/min/mg | half-life [9]: 17.5 h | microsomal CLint at 1 µM [10]: < 14 µL/min/mg

Cc1c(NC(C)(C)C)nc2c(-c3cc4c([nH]3)[C@@H](C)NC4=O)cccn2c1=O
IC50 [11]: > 2000 nM | IC50 [12]: 3.1 nM | IC50 [13]: 2.1 nM

Cc1nc2cccc3c2nc1N[C@H](C)/C=C\C[C@H]1CNC(=O)c2cc-3[nH]c21
solubility at 1 h [2]: 295 µM (≈ 106 µg/mL)

Cc1nc2cccc(-c3cc4c(s3)CNC4=O)c2nc1NC(C)(C)C
IC50 [11]: 2870 nM | IC50 [12]: 6.4 nM | IC50 [13]: 6.8 nM | microsomal CLint at 1 µM [5]: 102 µL/min/mg | microsomal CLint at 1 µM [10]: 326 µL/min/mg

Cc1nc2cccc(-c3[nH]c4c(c3Cl)C(=O)N[C@@H]4C)c2nc1NC(C)(C)C
microsomal CLint at 1 µM [5]: 111 µL/min/mg | microsomal CLint at 1 µM [10]: 143 µL/min/mg

Cc1nc2cccc(-c3cc4c(s3)C(=O)NC4)c2nc1NC(C)(C)C
IC50 [11]: 1380 nM | IC50 [12]: 2.5 nM | IC50 [13]: 2.5 nM | microsomal CLint at 1 µM [5]: 104 µL/min/mg | microsomal CLint at 1 µM [10]: 373 µL/min/mg
